Experimental data from different studies.
Read-out: cell growth or viability

`COc1cc(OC)cc([C@H]2C[C@@H](C)OC(=O)c3cc4ccccn4c32)c1` (racemic) has a CC50 of > 100 µM (HFF-1; resazurin; 72 h).
For `CCCCCCCCCCCCCCCc1ccc(CP(=O)(O)O)cc1`, the viability was > 93% (Mm1; trypan blue; 10 µM; 20 h).
For `O=C(O)c1ccc(P(c2ccccc2)c2ccccc2)cc1`, the CC50 was 210 µg/mL (NIH3T3; resazurin; 18 h).
`N=C(N)NCc1ccc(NC(=O)c2ccc(C(=O)Nc3ccc(C4=CCN(C(=N)N)CC4)nn3)cc2)cc1` gave a CC50 of 231 µM (NIH3T3; MTS; 24 h).
`O=C(CCl)Cn1nnc(-c2ccccc2)c1COC(=O)NCc1ccccc1` gave a CC50 of 20 µM (HFF-1; ATP luminescence; 48 h).
The CC50 of `COc1cccc2c1C(=O)c1c(O)c3c(c(O)c1C2=O)C[C@@](O)(C(=O)CO)C[C@@H]3O[C@H]1C[C@H](N)[C@H](O)[C@H](C)O1` is reported as 0.468 µM (HFF-1; resazurin; 72 h).
`COc1ccc(S(=O)(=O)ON=C2C=C(C)C(=O)C(C)=C2)cc1` gave a CC50 of 4.74 µM (PC-3).
`N=C(N)NCc1ccc(NC(=O)c2ccc(C(=O)Nc3ccc(C4=CCN(C(=N)N)CC4)cc3)cn2)cc1` has a CC50 of > 1170 µM (NIH3T3; MTS; 24 h).
